What was measured:
[1] = Metabolic stability in rat hepatocytes at 22 uM after 44 hrs; assay type: ADME, cell-based, Hepatocyte
Plasmodium berghei [2] = assay: Antimalarial activity against Plasmodium berghei infected in Swiss Webster mouse assessed as mouse survival rate at 0.1 mg/kg administered once daily via oral gavage for 4 consecutive days beginning 1 hr after infection measured on day 5 post infection relative to control; assay type: functional
Method in brief: (§1)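 Mice given an intraperitoneal injection of P. berghei-infected erythrocytes taken from a previously infected animal. Oral dosing once daily for 4 consecutive days, starting 1 h after infection. Vehicle: polyethylene glycol 300/propylene glycol/water (weight ratio 55/25/20). Percent survival recorded daily from day 4 to day 20. Chloroquine 30 mg/kg and vehicle-only groups served as controls.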

Plasmodium berghei [3] = assay: Antimalarial activity against Plasmodium berghei infected in Swiss Webster mouse assessed as mouse survival rate at 33 mg/kg administered once daily via oral gavage for 4 consecutive days beginning 1 hr after infection measured on day 10 post infection relative to control; assay type: functional
Method in brief: (§2)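 P. berghei-infected erythrocytes taken from a previously infected mouse were injected intraperitoneally. Oral dosing, once daily for 4 consecutive days, began 1 h after infection, in polyethylene glycol 300/propylene glycol/water (55/25/20 by weight). Chloroquine at 30 mg/kg was the positive control, with a vehicle-only group. Percent survival was recorded daily from day 4 to day 20.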

Plasmodium berghei [4] = assay: Antimalarial activity against Plasmodium berghei infected in Swiss Webster mouse assessed as mouse survival rate at 100 mg/kg administered once daily via oral gavage for 4 consecutive days beginning 1 hr after infection measured on day 14 post infection relative to control; assay type: functional; method in brief: as §1
Plasmodium berghei [5] = assay: Antimalarial activity against Plasmodium berghei infected in Swiss Webster mouse assessed as mouse survival rate at 33 mg/kg administered once daily via oral gavage for 4 consecutive days beginning 1 hr after infection measured on day 5 post infection relative to control; assay type: functional; method in brief: as §2
Plasmodium berghei [6] = assay: Antimalarial activity against Plasmodium berghei infected in Swiss Webster mouse assessed as mouse survival rate at 11 mg/kg administered once daily via oral gavage for 4 consecutive days beginning 1 hr after infection measured on day 6 post infection relative to control; assay type: functional; method in brief: as §2
Plasmodium berghei [7] = assay: Antimalarial activity against Plasmodium berghei infected in Swiss Webster mouse assessed as mouse survival rate at 33 mg/kg administered once daily via oral gavage for 4 consecutive days beginning 1 hr after infection measured on day 6 post infection relative to control; assay type: functional; method in brief: as §2
Plasmodium berghei [8] = assay: Antimalarial activity against Plasmodium berghei infected in Swiss Webster mouse assessed as mouse survival rate at 33 mg/kg administered once daily via oral gavage for 4 consecutive days beginning 1 hr after infection measured on day 8 post infection relative to control; assay type: functional; method in brief: as §2
Plasmodium berghei [9] = assay: Antimalarial activity against Plasmodium berghei infected in Swiss Webster mouse assessed as mouse survival rate at 1.2 mg/kg administered once daily via oral gavage for 4 consecutive days beginning 1 hr after infection measured on day 6 post infection relative to control; assay type: functional; method in brief: as §1
Plasmodium berghei [10] = assay: Antimalarial activity against Plasmodium berghei infected in Swiss Webster mouse assessed as mouse survival rate at 3.7 mg/kg administered once daily via oral gavage for 4 consecutive days beginning 1 hr after infection measured on day 6 post infection relative to control; assay type: functional; method in brief: as §2
Plasmodium berghei [11] = assay: Antimalarial activity against Plasmodium berghei infected in Swiss Webster mouse assessed as mouse survival rate at 33 mg/kg administered once daily via oral gavage for 4 consecutive days beginning 1 hr after infection measured on day 4 post infection relative to control; assay type: functional; method in brief: as §2
Plasmodium berghei [12] = assay: Antimalarial activity against Plasmodium berghei infected in Swiss Webster mouse assessed as mouse survival rate at 100 mg/kg administered once daily via oral gavage for 4 consecutive days beginning 1 hr after infection measured on day 6 post infection relative to control; assay type: functional; method in brief: as §1
Plasmodium berghei [13] = assay: Antimalarial activity against Plasmodium berghei infected in Swiss Webster mouse assessed as mouse survival rate at 33 mg/kg administered once daily via oral gavage for 4 consecutive days beginning 1 hr after infection measured on day 9 post infection relative to control; assay type: functional; method in brief: as §2
Plasmodium berghei [14] = assay: Antimalarial activity against Plasmodium berghei infected in Swiss Webster mouse assessed as mouse survival rate at 3.7 mg/kg administered once daily via oral gavage for 4 consecutive days beginning 1 hr after infection measured on day 7 post infection relative to control; assay type: functional; method in brief: as §2
Plasmodium berghei [15] = assay: Antimalarial activity against Plasmodium berghei infected in Swiss Webster mouse assessed as mouse survival rate at 3.7 mg/kg administered once daily via oral gavage for 4 consecutive days beginning 1 hr after infection measured on day 4 post infection relative to control; assay type: functional; method in brief: as §2
Plasmodium berghei [16] = assay: Antimalarial activity against Plasmodium berghei infected in Swiss Webster mouse assessed as mouse survival rate at 0.1 mg/kg administered once daily via oral gavage for 4 consecutive days beginning 1 hr after infection measured on day 4 post infection relative to control; assay type: functional; method in brief: as §1
Plasmodium berghei [17] = assay: Antimalarial activity against Plasmodium berghei infected in Swiss Webster mouse assessed as mouse survival rate at 100 mg/kg administered once daily via oral gavage for 4 consecutive days beginning 1 hr after infection measured on day 7 post infection relative to control; assay type: functional; method in brief: as §1
Plasmodium berghei [18] = assay: Antimalarial activity against Plasmodium berghei infected in Swiss Webster mouse assessed as mouse survival rate at 33 mg/kg administered once daily via oral gavage for 4 consecutive days beginning 1 hr after infection measured on day 12 post infection relative to control; assay type: functional; method in brief: as §2
Plasmodium berghei [19] = assay: Antimalarial activity against Plasmodium berghei infected in Swiss Webster mouse assessed as mouse survival rate at 1.2 mg/kg administered once daily via oral gavage for 4 consecutive days beginning 1 hr after infection measured on day 4 post infection relative to control; assay type: functional; method in brief: as §1
Plasmodium berghei [20] = assay: Antimalarial activity against Plasmodium berghei infected in Swiss Webster mouse assessed as mouse survival rate at 100 mg/kg administered once daily via oral gavage for 4 consecutive days beginning 1 hr after infection measured on day 11 post infection relative to control; assay type: functional; method in brief: as §1
Plasmodium berghei [21] = assay: Antimalarial activity against Plasmodium berghei infected in Swiss Webster mouse assessed as mouse survival rate at 11 mg/kg administered once daily via oral gavage for 4 consecutive days beginning 1 hr after infection measured on day 8 post infection relative to control; assay type: functional; method in brief: as §2
Plasmodium berghei [22] = assay: Antimalarial activity against Plasmodium berghei infected in Swiss Webster mouse assessed as mouse survival rate at 11 mg/kg administered once daily via oral gavage for 4 consecutive days beginning 1 hr after infection measured on day 4 post infection relative to control; assay type: functional; method in brief: as §2
Plasmodium berghei [23] = assay: Antimalarial activity against Plasmodium berghei infected in Swiss Webster mouse assessed as mouse survival rate at 33 mg/kg administered once daily via oral gavage for 4 consecutive days beginning 1 hr after infection measured on day 7 post infection relative to control; assay type: functional; method in brief: as §2
Plasmodium berghei [24] = assay: Antimalarial activity against Plasmodium berghei infected in Swiss Webster mouse assessed as mouse survival rate at 100 mg/kg administered once daily via oral gavage for 4 consecutive days beginning 1 hr after infection measured on day 5 post infection relative to control; assay type: functional; method in brief: as §1
Plasmodium berghei [25] = assay: Antimalarial activity against Plasmodium berghei infected in Swiss Webster mouse assessed as mouse survival rate at 33 mg/kg administered once daily via oral gavage for 4 consecutive days beginning 1 hr after infection measured on day 14 post infection relative to control; assay type: functional; method in brief: as §2
Plasmodium berghei [26] = assay: Antimalarial activity against Plasmodium berghei infected in Swiss Webster mouse assessed as mouse survival rate administered once daily via oral gavage for 4 consecutive days beginning 1 hr after infection measured on day 4 post infection; assay type: functional; method in brief: as §1

Row | SMILES | survival at 33 mg/kg (Plasmodium berghei [5]) [%] | survival at 11 mg/kg (Plasmodium berghei [6]) [%] | survival at 33 mg/kg (Plasmodium berghei [7]) [%] | survival at 1.2 mg/kg (Plasmodium berghei [9]) [%] | survival at 3.7 mg/kg (Plasmodium berghei [10]) [%] | survival at 33 mg/kg (Plasmodium berghei [11]) [%] | survival at 100 mg/kg (Plasmodium berghei [12]) [%] | survival at 3.7 mg/kg (Plasmodium berghei [14]) [%] | survival at 3.7 mg/kg (Plasmodium berghei [15]) [%] | survival at 100 mg/kg (Plasmodium berghei [17]) [%] | survival at 1.2 mg/kg (Plasmodium berghei [19]) [%] | survival at 11 mg/kg (Plasmodium berghei [22]) [%] | survival at 33 mg/kg (Plasmodium berghei [23]) [%] | survival at 100 mg/kg (Plasmodium berghei [24]) [%] | ED90 (Plasmodium berghei [26]) [mg/kg] | also measured
1 | CCCC1(O)CN(C(=O)c2cnc(Oc3ccc4c(c3C)B(O)OC4)cn2)C1 | 100 | 100 | 100 | 100 | 100 | 100 | 100 | 0 | 100 | 100 | 100 | 100 | 100 | 100 | 3.3 | Stability [1]: Stable; survival at 0.1 mg/kg (Plasmodium berghei [2]): 100%; survival at 33 mg/kg (Plasmodium berghei [3]): 100%; survival at 100 mg/kg (Plasmodium berghei [4]): 80%; survival at 33 mg/kg (Plasmodium berghei [8]): 100%; survival at 33 mg/kg (Plasmodium berghei [13]): 100%; survival at 0.1 mg/kg (Plasmodium berghei [16]): 100%; survival at 33 mg/kg (Plasmodium berghei [18]): 100%; survival at 100 mg/kg (Plasmodium berghei [20]): 100%; survival at 11 mg/kg (Plasmodium berghei [21]): 80%; survival at 33 mg/kg (Plasmodium berghei [25]): 0%
2 | Cc1c(Oc2cnc(C(=O)NCCO)cn2)ccc2c1B(O)OC2 | 100 | 100 | 100 | 100 | 100 | 100 | 100 | 0 | 100 | 80 | 100 | 100 | 0 | 100 | 56.1 | 
